{"source": "paper PMC4355479", "about": "(Molecular cell, 2015)", "key": {"[1]": {"test_system": "MZM-REP, REP mutant", "test": "ITC with REP mutant of MZM-REP", "type": "binding", "conditions": "25 C; 42 μM; HEPES pH 7.4, 500 mM NaCl; REP side mutated; Figure 5C", "summary_of_the_method": "(§1)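 MZM-REP protein is expressed as an N-terminal His6-SUMO fusion and loaded in the ITC cell at 42 μM, 25 C, stirred at 1000 RPM. Jag1 tail polypeptide is the titrant. Binding parameters come from a one-site binding model fit.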"}, "[2]": {"test_system": "Mib1 with deletion of either the MZM or REP region", "test": "Co-immunoprecipitation with Mib1 lacking MZM or REP region", "type": "cell-based", "conditions": "HEK293T cells, Figure S1A"}, "[3]": {"test_system": "Mib1 with Asp to Asn mutations in one or both Mib repeat(s)", "test": "Co-immunoprecipitation with Mib1 Asp to Asn mutants in one or both Mib repeat", "type": "cell-based", "conditions": "HEK293T cells, Figure S3D"}, "[4]": {"test_system": "MZM-REP protein of Mib1 with deletion of residues 315-330", "test": "ITC with crystallization construct MZM-REP", "type": "binding", "conditions": "Table S1", "summary_of_the_method": "as §1"}, "[5]": {"test_system": "mutated Mib1 (ΔRNG)", "test": "Co-immunoprecipitation with Mib1 mutated at MZM and/or REP interface", "type": "cell-based", "conditions": "HEK293T cells, Figure 5D", "summary_of_the_method": "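Myc-tagged Mib1 (ΔRNG) and V5-tagged Jag1 co-transfected into sub-confluent HEK293T cells by lipofection. After 48 hr, cells lysed on ice in 0.5% Fos-Choline 12, 50 mM HEPES pH 7.4, 150 mM NaCl, DTT, ZnCl2, CaCl2 and protease inhibitors. Cleared lysate incubated with anti-V5 agarose for 1 hr at 4 C. Beads washed 3x, then analysed by anti-Myc and anti-V5 Western blot.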"}}, "data": [{"substance": "full-length tail: Jag1 intracellular tail; HA-tagged in ubiquitin transfer; as DLL4 chimera in reporter assay", "values": [{"measurement": "binding to REP mutant by ITC", "setting": "[1]", "result": "attenuates binding"}]}, {"substance": "Jag1: Jag1 construct, V5-tagged in co-immunoprecipitation", "values": [{"measurement": "co-immunoprecipitation with Mib1 lacking MZM or REP region", "setting": "[2]", "result": "eliminates co-immunoprecipitation (co-IP)"}, {"measurement": "contribution of Mib repeats to C-box binding, co-immunoprecipitation", "setting": "[3]", "result": "first Mib repeat exerts a dominant role in C-box binding"}, {"measurement": "effect of Mib1 Δ315-330 deletion on binding to Jag1", "setting": "[4]", "result": "does not deleteriously affect binding"}, {"measurement": "co-immunoprecipitation with Mib1, both interfaces mutated", "setting": "[5]; both interfaces in combination", "result": "prevent co-immunoprecipitation"}, {"measurement": "co-immunoprecipitation with Mib1, MZM interface mutated", "setting": "[5]; mutation targeting MZM:N-box interface alone", "result": "prevent co-immunoprecipitation"}, {"measurement": "co-immunoprecipitation with Mib1, REP interface mutated", "setting": "[5]; mutation targeting REP:C-box interface alone", "result": "prevent co-immunoprecipitation"}]}]}
